Publication PMC2292216 (The Journal of Experimental Medicine, 2008)

Columns and labels:
BLT2 [1] = molecular target: T1, BLT2 (Homo sapiens, UniProt Q9NPC1); details: cited from earlier work
T1 sequence (Q9NPC1 1-358): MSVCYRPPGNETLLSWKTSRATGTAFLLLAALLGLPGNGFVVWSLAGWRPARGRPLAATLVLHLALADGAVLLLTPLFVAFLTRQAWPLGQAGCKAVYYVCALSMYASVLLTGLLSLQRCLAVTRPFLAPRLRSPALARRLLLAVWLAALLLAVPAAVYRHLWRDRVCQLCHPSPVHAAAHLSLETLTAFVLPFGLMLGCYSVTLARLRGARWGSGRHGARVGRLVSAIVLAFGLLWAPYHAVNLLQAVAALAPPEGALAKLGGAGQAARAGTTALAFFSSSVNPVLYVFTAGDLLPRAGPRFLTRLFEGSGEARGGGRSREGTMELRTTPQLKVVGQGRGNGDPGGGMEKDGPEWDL

platelets = assay: Platelet aggregation; format: cell-based; details: unpublished data
BLT2 [2] = molecular target: T1, BLT2; assay: IP accumulation assay in COS-7 cells coexpressing BLT2 and G14; format: cell-based
BLT2 [3] = molecular target: T1, BLT2; assay: Cytosensor microphysiometer assay in CHO-BLT2 cells; format: cell-based
In short: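 CHO cells stably expressing BLT2, with BLT1 and mock transfectants alongside. Proton flux recorded by cytosensor microphysiometer on exposure to lipid extracts from rat, mouse or platelet sources, or to 1-min RP-HPLC fractions (MeOH/H2O/AcOH 70:30:0.01). ATP served as control for endogenous purinergic receptors.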

BLT2 [4] = molecular target: T1, BLT2; assay: Boyden chamber chemotaxis assay of CHO-BLT2 cells; format: cell-based; details: for concentration required for maximal chemotaxis: Boyden chamber
BLT2 [5] = molecular target: T1, BLT2; assay: cAMP assay; format: cell-based
human BLT1 [6] = molecular target: T2, human BLT1 (Homo sapiens, UniProt Q15722); assay: Intracellular calcium mobilization in CHO-BLT1 cells; format: cell-based; details: concentrations as high as 3.3 μM
mouse BLT2 = molecular target: T3, mouse BLT2 (Mus musculus, UniProt Q9JJL9); assay: IP accumulation assay in cells cotransfected with mouse BLT2 and G14; format: cell-based
T3 sequence (Q9JJL9 1-360): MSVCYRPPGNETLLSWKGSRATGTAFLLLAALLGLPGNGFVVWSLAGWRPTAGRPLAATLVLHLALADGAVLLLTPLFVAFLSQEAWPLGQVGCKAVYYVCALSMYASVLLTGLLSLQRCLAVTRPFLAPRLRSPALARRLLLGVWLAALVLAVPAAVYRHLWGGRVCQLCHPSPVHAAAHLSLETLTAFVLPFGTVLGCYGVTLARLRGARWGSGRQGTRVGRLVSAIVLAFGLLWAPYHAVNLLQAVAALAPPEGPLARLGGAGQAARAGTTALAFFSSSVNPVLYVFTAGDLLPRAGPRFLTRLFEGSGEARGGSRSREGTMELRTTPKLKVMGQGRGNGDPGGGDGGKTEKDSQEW

BLT2 [7] = molecular target: T1, BLT2; assay: [3H]LTB4 displacement assay, membrane preparations of CHO-BLT2 cells; format: binding
human BLT1 [8] = molecular target: T2, human BLT1; assay: cAMP assay; format: cell-based; details: CHO-BLT1 cells, 50 μM forskolin
mouse BMMCs = assay: Chemotaxis; format: cell-based
In short: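 BMMCs from WT, BLT1-KO and BLT2-KO mice (knockouts backcrossed to BALB/c for 10 generations) grown in RPMI 1640 with 10% fetal calf serum, 0.1 mM nonessential amino acids and 50% WEHI-3 cell-conditioned medium; maturation checked by flow cytometry. Migration toward test compound measured; stem cell factor (via c-kit) as positive control.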

human BLT1 [9] = molecular target: T2, human BLT1; assay: Boyden chamber chemotaxis assay of CHO-BLT1 cells; format: cell-based

T2 sequence (Q15722 whole entry): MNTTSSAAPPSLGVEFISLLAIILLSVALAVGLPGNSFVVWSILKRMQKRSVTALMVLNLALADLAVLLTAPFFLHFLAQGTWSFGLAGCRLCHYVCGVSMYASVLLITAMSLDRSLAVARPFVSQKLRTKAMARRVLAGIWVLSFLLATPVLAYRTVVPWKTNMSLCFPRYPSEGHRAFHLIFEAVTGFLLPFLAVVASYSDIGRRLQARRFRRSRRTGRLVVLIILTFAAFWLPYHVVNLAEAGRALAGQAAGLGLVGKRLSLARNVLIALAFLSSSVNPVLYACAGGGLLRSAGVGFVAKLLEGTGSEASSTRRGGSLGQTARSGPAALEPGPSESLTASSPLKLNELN

## CCCCC/C=C\C[C@H](O)/C=C/C=C\C/C=C\CCCC(=O)O [12-HETE]
BLT2 [1]
  agonist activity at BLT2: weak agonists

## CCCCC[C@H](O)/C=C/C=C/C/C=C\CCCC(=O)O [12-HHT, 12(S)-hydroxyheptadeca-5Z, 8E, 10E–trienoic acid]
platelets
  agonistic activity in platelet aggregation: did not display agonistic activity
BLT2 [2]
  EC50: 5.4 nM
BLT2 [3]
  activation of BLT2 in the cytosensor assay: able to activate BLT2
BLT2 [4]
  concentration required for maximal chemotaxis: 30 nM
BLT2 [5]
  IC50: 1 nM
Human BLT1 [6]
  calcium mobilization: failed to induce calcium mobilization
Mouse BLT2
  activation of mouse BLT2 by IP accumulation: activated mouse BLT2
BLT2 [7]
  IC50: 2.8 nM
Human BLT1 [8]
  adenylyl cyclase inhibition: had no effect
Mouse BMMCs; BMMCs from BLT1-KO mice
  migration of BMMCs: migrated in response to 12-HHT
Mouse BMMCs; BMMCs from WT mice
  migration of BMMCs: migrated in response to 12-HHT
Human BLT1 [9]
  chemotaxis: failed to induce chemotaxis

## CCCCC[C@H](O)/C=C/C=C\C/C=C\C/C=C\CCCC(=O)O [15-HETE]
BLT2 [1]
  agonist activity at BLT2: weak agonists

## CCCCC/C=C\C[C@@H](O)/C=C/C=C/C=C\[C@@H](O)CCCC(=O)O [LTB4, 5(S), 12(R)-dihydroxy-6, 14-cis-8, 10-trans-eicosatetraenoic acid]
BLT2 [4]
  concentration required for maximal chemotaxis: > 1,000 nM
Mouse BMMCs; BMMCs from BLT2-KO mice
  migration of BMMCs: migrated in response to LTB4
Mouse BMMCs; BMMCs from WT mice
  migration of BMMCs: migrated in response to LTB4

## SCF: stem cell factor, positive control inducing chemotaxis through the c-kit receptor
Mouse BMMCs; BMMCs from BLT1-KO mice
  migration of BMMCs: induced robust chemotaxis
Mouse BMMCs; BMMCs from BLT2-KO mice
  migration of BMMCs: induced robust chemotaxis
Mouse BMMCs; BMMCs from WT mice
  migration of BMMCs: induced robust chemotaxis

## pertussis toxin
BLT2 [4]; pretreatment
  effect of pretreatment on 12-HHT-induced chemotaxis: completely abolished
BLT2 [5]; CHO-BLT2 cells, pretreatment
  effect of pretreatment on 12-HHT-dependent adenylyl cyclase inhibition: completely blocked
